Reference: ChEMBL document CHEMBL1240492, “3D-QSAR studies of latrunculin-based actin polymerization inhibitors using CoMFA and CoMSIA approaches” (Eur J Med Chem, 2010)

These molecules were tested on MCF7 (assay: Antiproliferative activity against human MCF7 cells after 72 hrs by MTT assay). Settings: MCF7, 72 h.
Type: functional, cell-based
Procedure, shortened: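 MCF7 breast cancer cells in exponential growth seeded at 8 × 10^3 cells/well and left 24 h to attach. Medium was then switched to serum-free RPMI containing compound at […]. Cells were cultured 72 h at 37 °C in 5% CO2, then given MTT for 4 h and solubilized. A570 was converted to cell number using a hemocytometer-based standard curve. IC50 was obtained by nonlinear regression of log concentration versus cells/well.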
For C/C1=C/C(=O)O[C@@H]2C[C@@H](CC[C@H](C)/C=C\C=C\CC1)O[C@@](OC(=O)NCCBr)([C@@H]1CSC(=O)N1)C2, the IC50 was 19.4 µM. For C/C1=C/C(=O)O[C@@H]2C[C@@H](CC[C@H](C)/C=C\C=C\CC1)O[C@@](OC(=O)c1ccccc1)([C@@H]1CSC(=O)N1)C2, the IC50 was 1.92 µM. CO[C@]1([C@@H]2CSC(=O)N2C(=O)c2ccccc2)C[C@H]2C[C@@H](CC[C@H](C)/C=C\C=C\CC/C(C)=C\C(=O)O2)O1 gave an IC50 of 1.82 µM. Work on COc1ccc(CC(=O)N2C(=O)SC[C@H]2[C@@]2(OC)C[C@H]3C[C@@H](CC[C@H](C)/C=C\C=C\CC/C(C)=C\C(=O)O3)O2)cc1 yielded an IC50 of 15.4 µM. Work on CCCCCCCCO[C@]1([C@@H]2CSC(=O)N2)C[C@H]2C[C@@H](CC[C@H](C)/C=C\CC/C(C)=C\C(=O)O2)O1 [15-O-OCTYLLATRUNCULIN B] yielded an IC50 of 50.1 µM. Work on C/C1=C/C(=O)O[C@@H]2C[C@@H](CC[C@H](C)/C=C\C=C\CC1)O[C@@](OC(=O)NCCCCl)([C@@H]1CSC(=O)N1)C2 yielded an IC50 of 25.7 µM. C/C1=C/C(=O)O[C@@H]2C[C@@H](CC[C@H](C)/C=C\CC1)O[C@@](O)([C@@H]1CSC(=O)N1)C2 [LATRUNCULIN B] gave an IC50 of 1.91 µM. C/C1=C/C(=O)O[C@@H]2C[C@@H](CC[C@H](C)/C=C\C=C\CC1)O[C@@](OC(=O)NCCCl)([C@@H]1CSC(=O)N1)C2 showed an IC50 of 17.3 µM. With CO[C@]1([C@@H]2CSC(=O)N2CCCO)C[C@H]2C[C@@H](CC[C@H](C)/C=C\C=C\CC/C(C)=C\C(=O)O2)O1 the IC50 was 19.2 µM. CC(=O)N1C(=O)SC[C@H]1[C@@]1(O)C[C@H]2C[C@@H](CC[C@H](C)/C=C\CC/C(C)=C\C(=O)O2)O1 [N-ACETYLLATRUNCULIN B] gave an IC50 of 4.3 µM. Work on C/C1=C/C(=O)O[C@@H]2C[C@@H](CC[C@H](C)/C=C\C=C\CC1)O[C@@](OC(=O)NCc1ccccc1)([C@@H]1CSC(=O)N1)C2 yielded an IC50 of 3.5 µM. With C/C1=C/C(=O)O[C@@H]2C[C@@H](CC[C@H](C)/C=C\C=C\CC1)O[C@@](O)([C@@H]1CSC(=O)N1)C2 [LATRUNCULIN A] the IC50 was 2.08 µM. C/C1=C/C(=O)O[C@@H]2C[C@@H](CC[C@H](C)/C=C\CC1)O[C@@](O)([C@@H]1CSC(=O)N1CO)C2 [N-HYDROXYMETHYLLATRUNCULIN B] was tested, and the IC50 was 2.35 µM. CO[C@]1([C@@H]2CSC(=O)N2)C[C@H]2C[C@@H](CC[C@H](C)/C=C\CC/C(C)=C\C(=O)O2)O1 [15-METHOXYLATRUNCULIN B] showed an IC50 of 19.3 µM. C/C1=C/C(=O)O[C@@H]2C[C@@H](CC[C@H](C)/C=C\C=C\CC1)O[C@@](O)([C@@H]1CSC(=O)N1CO)C2 was tested, and the IC50 was 8.34 µM. Molecule C/C1=C/C(=O)O[C@@H]2C[C@@H](CC[C@H](C)/C=C\C=C\CC1)O[C@@](O)([C@@H]1CSC(=O)N1Cc1ccccc1)C2 has an IC50 of 1.59 µM. CCN1C(=O)SC[C@H]1[C@@]1(OC)C[C@H]2C[C@@H](CC[C@H](C)/C=C\C=C\CC/C(C)=C\C(=O)O2)O1 gave an IC50 of 20.7 µM. Work on CO[C@]1([C@@H]2CSC(=O)N2)C[C@H]2C[C@@H](CC[C@H](C)/C=C\C=C\CC/C(C)=C\C(=O)O2)O1 yielded an IC50 of 10.2 µM. Molecule C/C1=C/C(=O)O[C@@H]2C[C@@H](CC[C@H](C)/C=C\C=C\CC1)O[C@@](OC(=O)Nc1ccccc1)([C@@H]1CSC(=O)N1)C2 has an IC50 of 7.69 µM. In the case of CO[C@]1([C@@H]2CSC(=O)N2C)C[C@H]2C[C@@H](CC[C@H](C)/C=C\C=C\CC/C(C)=C\C(=O)O2)O1, the IC50 is reported as 13.1 µM. C/C1=C/C(=O)O[C@@H]2C[C@@H](CC[C@H](C)/C=C\C=C\CC1)O[C@@](OCCc1ccccc1)([C@@H]1CSC(=O)N1)C2 was tested, and the IC50 was 10 µM. Work on CCCCO[C@]1([C@@H]2CSC(=O)N2)C[C@H]2C[C@@H](CC[C@H](C)/C=C\CC/C(C)=C\C(=O)O2)O1 [15-O-BUTYLLATRUNCULIN B] yielded an IC50 of 50.1 µM. CO[C@]1([C@@H]2CSC(=O)N2Cc2ccccc2)C[C@H]2C[C@@H](CC[C@H](C)/C=C\C=C\CC/C(C)=C\C(=O)O2)O1 showed an IC50 of 1.28 µM. With CCN1C(=O)SC[C@H]1[C@@]1(O)C[C@H]2C[C@@H](CC[C@H](C)/C=C\C=C\CC/C(C)=C\C(=O)O2)O1 the IC50 was 1.05 µM. CO[C@]1([C@@H]2CSC(=O)N2C2CCCC2)C[C@H]2C[C@@H](CC[C@H](C)/C=C\C=C\CC/C(C)=C\C(=O)O2)O1 was tested, and the IC50 was 5.2 µM.
